Measurements pooled from the literature.
Each line is one published result; the experiments were not run side by side.

`CN1CCC(NCc2cccc(-c3ccc(S(=O)(=O)NCc4ccccc4)cc3)c2)CC1` gave a CC50 of 32.3 µM (HEK293; cell growth or viability, MTT; 24 h).
For `Cn1cnc2c1c(=O)n(CC(=O)Nc1c(Cl)cccc1Cl)c(=O)n2C`, the viability was 56.1% (NCI-H1975; cell growth or viability, MTT; 6.3 µg).
`Cc1ccc2c(=O)n(-c3ccc(F)cc3)c(CCN3C(=O)c4cccc(OC(C)C)c4C3=O)nc2c1` has a Papp A→B of 30 ×10⁻⁶ cm/s (MDCK-MDR1; Caco-2; 1 µM, 90 min, pH 7.4).
With `O=C(Sc1cccccc1=O)c1ccc(C(F)(F)F)cc1` the CC50 was 56.1 µM (HepDES19; cell growth or viability, MTS; 72 h).
For `COc1ccc2cc3[n+](cc2c1OC)CCc1cc2c(cc1-3)OCO2`, the Papp A→B was 0.39 ×10⁻⁶ cm/s (MDCK-MDR1; Caco-2; 10 µg/mL, 4 h).
`CCS(=O)(=O)Nc1cccc(-c2cn(C)c(=O)c3ccccc23)c1` gave a Papp of 15 ×10⁻⁶ cm/s (MDCK-MDR1; Caco-2).
For `COC(=O)c1ccccc1-c1c2ccc(=N)cc-2oc2cc(N)ccc12`, the efflux ratio was 4.92 (MDR1; MDCK-MDR1; 5 µM, 2 h, pH 7.4).
`CC1c2cc(c(O)cc2O)C(C)c2cc(c(O)cc2O)C(C)c2cc(c(O)cc2O)C(C)c2cc1c(O)cc2O` (stereo not drawn) has a CC50 of 14.9 µM (HEK293; cell growth or viability, MTT; 24 h).
With `O=c1cccccc1SSc1cccccc1=O` the CC50 was 9.6 µM (HepDES19; cell growth or viability, MTS; 72 h).
The CC50 of `O=C(O)/C=C/C=C/c1cccc(Oc2cc(Cl)cc(Cl)c2)c1` is reported as over 200 µM (HEK293; cell growth or viability, MTT; 24 h).
The CC50 of `CC1c2cc(c(O)c(O)c2O)C(C)c2cc(c(O)c(O)c2O)C(C)c2cc(c(O)c(O)c2O)C(C)c2cc1c(O)c(O)c2O` (stereo not drawn) is reported as 102 µM (HEK293; cell growth or viability, ATP luminescence; 24 h).
The CC50 of `CC(C)Cn1c(=O)n(C)c(=O)c2c(-c3cncn3C)n(Cc3cccc4ccccc34)nc21` is reported as over 200 µM (HEK293; cell growth or viability, MTT; 24 h).
`CCS(=O)(=O)Nc1ccc(OCCOCCOCCOCCOc2ccc(NS(=O)(=O)CC)cc2-c2cn(C)c(=O)c3ccccc23)c(-c2cn(C)c(=O)c3ccccc23)c1` has a Papp of 0.13 ×10⁻⁶ cm/s (MDCK-MDR1; Caco-2).
For `Cc1ccc2c(c1C)NC(=O)[C@]21NN=C(c2ccccc2)S1`, the CC50 was 100 µM (HEK293; cell growth or viability, MTT; 24 h).
For `O=C(Sc1cccccc1=O)c1ccccc1C(F)(F)F`, the CC50 was 8.6 µM (HepDES19; cell growth or viability, MTS; 72 h).
